The values that follow come from ChEMBL document CHEMBL4373649, “Novel antimycobacterial C-21 amide derivatives of the antibiotic fusidic acid: synthesis, pharmacological evaluation and rationalization of media-dependent activity using molecular docking studies in the binding site of human serum albumin” (Medchemcomm, 2019).

For data set [1], the system named is CHO-K1. The data set is described as follows: Cytotoxicity against CHOK1 cells assessed as reduction in cell viability incubated for 48 hrs by MTT assay. To be noted: Cricetulus griseus, CHO-K1, 48 h. It is filed as cell-based. The procedure, abridged: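 CHO-K1 cells seeded at 10^5 cells/well 24 h before exposure, medium then replaced with fresh medium containing compound; 48 h at 37 °C, 5% CO2, MTT added at 44 h for 4 h, formazan dissolved in DMSO, OD read at 540 nm. Triplicates; DMSO stocks 2 mg/mL, poorly soluble samples as suspensions; emetine reference; IC50 from non-linear dose-response fit.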
(In general: Formazan colour is commonly taken as a measure of viable cells.)

For data set [2], the system named is Mycobacterium tuberculosis. Briefly: Antimycobacterial activity against Mycobacterium tuberculosis H37RvMA ATCC 27294 cultured in non protein-based Middlebrook 7H9 medium supplemented with glucose-casitone-tyloxapol assessed as inhibition of bacterial growth incubated for 7 days in by alamar blue staining based assay. It is filed as functional. The note with it: H37RvMA ATCC 27294, 168 h. The procedure, abridged:
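Medium is 7H9 with 0.03% Casitone, 0.4% glucose and 0.05% Tyloxapol. H37RvMa is grown to OD600 0.6–0.7 and diluted 1:500. Duplicate two-fold dilutions over 10 wells come from 10 mM DMSO stocks. Incubation at 37 °C, 5% CO2. AlamarBlue added on day 7. The MIC90 is the lowest concentration with no visible growth on day 8, or is read by fluorescence.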
On the technique in general: The colour change of resazurin is a common sign of viable cells or microbes.

Data set [3] has as its system Mycobacterium tuberculosis. The data set is described as follows: Antimycobacterial activity against Mycobacterium tuberculosis H37RvMA ATCC 27294 cultured in protein-based Middlebrook 7H9 medium supplemented with glucose, albumin-dextrose-catalase and Tween 80 assessed as inhibition of bacterial growth incubated for 7 days in by alamar blue staining based assay. It is filed as functional. The note with it: H37RvMA ATCC 27294, 168 h. The procedure, abridged: (§1)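 Broth microdilution MIC90 assay against H37RvMa (ATCC 27294). Culture grown to OD600 0.6–0.7, diluted 1:500. Compounds come from 10 mM DMSO stocks and are run as duplicate two-fold dilutions over 10 wells. Plates incubated at 37 °C, 5% CO2, humidified. AlamarBlue added on day 7 and incubated 24 h more, then read on day 8, visually (blue = no growth) or by fluorescence (excitation 540 nm).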

For data set [4], the system named is Mycobacterium tuberculosis. The data set is described as follows: Antimycobacterial activity against Mycobacterium tuberculosis. In kind it is functional. The procedure, abridged: as §1
Data set [5] is described as follows: Protein binding in human serum. It is filed as ADME, cell-free. To be noted: read-out: PB.

SMILES strings stand for the structures. Values after ≈ are worked out from the molar mass of the structure shown.

As for `CC(=O)O[C@H]1C[C@@]2(C)[C@@H](C[C@@H](O)[C@H]3[C@@]4(C)CC[C@@H](O)[C@@H](C)[C@@H]4CC[C@@]32C)/C1=C(\CCC=C(C)C)C(=O)NCc1ccc(C)cc1`, in data set [1], the IC50 was over 50 µM. For the same compound, the MIC90 in data set [2] is over 125 µM; in data set [3], 125 µM (≈ 77.5 µg/mL).
On to `CC(=O)O[C@H]1C[C@@]2(C)[C@@H](C[C@@H](O)[C@H]3[C@@]4(C)CC[C@@H](O)[C@@H](C)[C@@H]4CC[C@@]32C)/C1=C(\CCC=C(C)C)C(=O)NC(C)c1ccc(F)cc1` (mixture of isomers), for which, in data set [1], the IC50 came to 45.3 µM. Besides, the MIC90 in data set [2] is 19.8 µM; in data set [3], over 125 µM.
Take `CC(=O)O[C@H]1C[C@@]2(C)[C@@H](C[C@@H](O)[C@H]3[C@@]4(C)CC[C@@H](O)[C@@H](C)[C@@H]4CC[C@@]32C)/C1=C(\CCC=C(C)C)C(=O)NC(C)c1ccncc1` (mixture of isomers): the IC50 in data set [1] is over 50 µM. Further, the MIC90 is 13 µM in data set [2] and 125 µM in data set [3].
Turning to `CC(=O)O[C@H]1C[C@@]2(C)[C@@H](C[C@@H](O)[C@H]3[C@@]4(C)CC[C@@H](O)[C@@H](C)[C@@H]4CC[C@@]32C)/C1=C(\CCC=C(C)C)C(=O)NC(C)c1ccc(C)cc1` (mixture of isomers), the IC50 in data set [1] turned out to be 47.9 µM. In addition, the MIC90 was 2.91 µM in data set [2] and over 125 µM in data set [3].
For `CC(=O)O[C@H]1C[C@@]2(C)[C@@H](C[C@@H](O)[C@H]3[C@@]4(C)CC[C@@H](O)[C@@H](C)[C@@H]4CC[C@@]32C)/C1=C(\CCC=C(C)C)C(=O)NC(C)c1cnccn1` (mixture of isomers) the same measures were over 50 µM, 17.5 µM and 62.5 µM.
`CC(=O)O[C@H]1C[C@@]2(C)[C@@H](C[C@@H](O)[C@H]3[C@@]4(C)CC[C@@H](O)[C@@H](C)[C@@H]4CC[C@@]32C)/C1=C(\CCC=C(C)C)C(=O)NC(C)c1cccnc1` (mixture of isomers): the IC50 in data set [1] was over 50 µM. Further, the MIC90 in data set [2] is 17.9 µM; in data set [3], over 125 µM.
`CC(=O)O[C@H]1C[C@@]2(C)[C@@H](C[C@@H](O)[C@H]3[C@@]4(C)CC[C@@H](O)[C@@H](C)[C@@H]4CC[C@@]32C)/C1=C(\CCC=C(C)C)C(=O)NC(C)c1ccc(Cl)c(Cl)c1` (mixture of isomers): the half-maximal inhibitory concentration (IC50) in data set [1] was over 50 µM. For the same compound, the figures for the MIC90 in data set [2] and in data set [3] were 7.2 µM and 32.3 µM, respectively.
Take `CC(=O)O[C@H]1C[C@@]2(C)[C@@H](C[C@@H](O)[C@H]3[C@@]4(C)CC[C@@H](O)[C@@H](C)[C@@H]4CC[C@@]32C)/C1=C(\CCC=C(C)C)C(=O)O` [FUSIDIC ACID]: the results for the MIC90 in data set [4], in data set [2] and in data set [3] were 31 µM (≈ 16 µg/mL), 0.24 µM (≈ 0.124 µg/mL) and 9.25 µM (≈ 4.78 µg/mL), respectively. Moreover, the fraction unbound in data set [5] lay in the range of 0.03 to 0.05.

Usually IC50 stands for the midpoint of a concentration-inhibition curve. The term MIC90 denotes the lowest concentration that inhibits either 90% of growth or 90% of the strains tested, depending on the study.
